Screening data from PubChem.
An excerpt weighted towards active compounds, which were near 1.2% of everything screened.
MsrA inhibitor: inhibits bovine methionine sulfoxide reductase A; inhibition, % at 15.5 µM; purified bovine MsrA, absorbance read-out; AID 651718; actives 0.75% (n = 360,000)
procasp3 activ: activates human procaspase-3; recombinant procaspase-3 D3A, Ac-DEVD-pNA absorbance 405 nm; actives 0.11% (n = 330,000); activation, % at 8.5 µM;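 active means activation above the mean of all tested compounds plus 3 SD, cut at about 21% in these data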
Target sequence (P42574 whole entry D9A/D28A/D175A): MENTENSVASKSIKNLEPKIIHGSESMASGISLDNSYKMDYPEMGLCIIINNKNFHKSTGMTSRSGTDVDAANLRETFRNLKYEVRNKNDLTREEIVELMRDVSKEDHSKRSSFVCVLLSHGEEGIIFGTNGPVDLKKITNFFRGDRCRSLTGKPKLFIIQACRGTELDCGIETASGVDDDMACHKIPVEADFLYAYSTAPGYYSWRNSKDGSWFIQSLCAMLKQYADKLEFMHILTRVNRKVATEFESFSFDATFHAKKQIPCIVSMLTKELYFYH
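Technique: 405 nm absorbance of p-nitroaniline, reads at 0 and 120 min; Test system: Procaspase-3 D3A mutant; Incubation: 1 h enzyme-compound preincubation, then 2 h substrate reaction, 25 °C; Repeats: singlicate, each compound tested once; Benchmarks: low control DMSO wells, high control DMSO plus 5 µM PC-3 D3A.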
MsrA act: activators of bovine methionine sulfoxide reductase A | purified bovine MsrA, absorbance read-out | activation, % at 10.6 µM | actives 0.3% (n = 360,000) | AID 602163; in the data active means activation above about 7.5%
proCasp7 act: counter-screen for procaspase-3 activators: activators of human procaspase-7 | P55210 | recombinant procaspase-7, Ac-DEVD-pNA absorbance 405 nm; D23A/D198A/D206A triple mutant, cannot self-cleave; scale: DMSO 0, 5 µM enzyme 100 | activation, % at 8.5 µM | actives 0.093% (n = 330,000) | AID 463210;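 active means percent activation above the screen-wide mean plus 3 SD, cut at about 25% in these data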
Target sequence (P55210 whole entry D23A/D198A/D206A): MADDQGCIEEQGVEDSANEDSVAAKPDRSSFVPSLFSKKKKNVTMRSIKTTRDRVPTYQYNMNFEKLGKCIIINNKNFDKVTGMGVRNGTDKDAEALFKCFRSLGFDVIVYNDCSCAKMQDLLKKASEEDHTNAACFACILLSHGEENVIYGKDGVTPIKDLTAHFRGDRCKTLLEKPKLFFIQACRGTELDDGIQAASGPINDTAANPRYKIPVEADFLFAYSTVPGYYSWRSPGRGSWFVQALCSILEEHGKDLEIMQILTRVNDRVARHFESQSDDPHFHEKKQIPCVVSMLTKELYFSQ
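signal = Epi-absorbance of released pNA at 405 nm, two timepoints | assay system = Uncleavable procaspase-7 mutant enzyme | reagent = Ac-DEVD-pNA substrate, 400 µM as added | times = 1 h enzyme–compound preincubation and 2 h substrate reaction, both 25 °C | benchmarks = low DMSO alone, high DMSO plus 5 µM PC-7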
MsrA conf: bovine MsrA inhibition, confirmed | shares compounds with MsrA inhibitor | purified bovine MsrA, absorbance read-out | inhibition, % at 15.5 µM | actives 41% (n = 2,300) | AID 651822;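 further: coupled to thioredoxin reductase with NADPH and selenocystamine and DMSO as substrate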
Hits are given with their value; - = inactive; . = no result given. Unless noted, no stated cut-off is given here; in the data, active means inhibition above about 4.5%; inactive means the rest.

SMILES | MsrA inhibitor | procasp3 activ | MsrA act | proCasp7 act | MsrA conf
CCN1C(=O)/C(=C/N(C)c2ccccc2)OC1=S | - | - | - | - | .
O=S(=O)(Nc1nc2ccccc2nc1OCC(F)(F)F)c1cccs1 | 4.9 | - | - | - | -
COc1cc(/C=N/Nc2nc3c(c(=O)n(C)c(=O)n3C)n2Cc2ccccc2)ccc1OC(=O)c1ccco1 | 5.4 | - | - | - | -
COc1ccc(N2C[C@@]3(O)CC[C@@H](O)[C@@H](OC)[C@@H]3[C@@]2(C)[C@H](O)CC=C(C)C)cc1 | - | . | . | . | .
O=[N+]([O-])c1cccc(/C=N/n2c(C3CCCCC3)n[nH]c2=S)c1 | 5.0 | - | - | - | 12.6
Cc1noc(NS(=O)(=O)c2ccc(NC(=O)c3cnc4scc(C)n4c3=O)cc2)c1C | 5.8 | - | - | - | 6.2
Cc1cc(C(=O)N/N=C/c2ccc(O)c([N+](=O)[O-])c2)n[nH]1 | 6.8 | - | - | - | 6.0
CCN1C(=O)/C(=C\N(C(C)=O)c2ccccc2)OC1=S | 6.7 | - | - | - | 5.0
Cc1nc(N2CCN(Cc3ccc4c(c3)OCO4)CC2)c2oc3ccccc3c2n1 | 9.9 | . | - | . | -
CCC(C)Sc1ccc(-c2nc3ccc(C)cn3c2NCc2ccccc2)cc1OC (stereo not given) | . | - | - | - | .
O=C(Nc1ccccn1)c1cccs1 | - | - | - | - | .
O=C(N[C@@H](Cc1cccnc1)C(=O)N1CCC[C@H]1C(=O)NCCc1ccccc1Cl)c1ccccc1 | - | . | . | . | .
COc1ccccc1-c1nnc2sc(-c3ccc(N(C)C)cc3)nn12 | - | - | - | - | .
CC(=O)c1ccc(N2CCN(S(=O)(=O)c3cccc4nsnc34)CC2)cc1 | 4.7 | - | - | - | -
CCOc1cc2c(cc1C=O)OC(C)C2 (stereo not given) | 4.8 | - | - | - | -
CCn1ncc([N+](=O)[O-])c1C(=O)Nc1c(C)cccc1C | 14.0 | . | - | . | 6.7
Cc1cc(NS(=O)(=O)c2ccc(NC(=O)c3ccc(Cl)nc3)cc2)nc(C)n1 | - | . | - | . | .
Cn1c(=O)n(C)c2cc(/C=N/N=C3/NC(=O)C(CC(=O)O)S3)ccc21 (stereo not given) | 6.2 | - | - | - | 6.7
COc1cccc(-c2cccc3c4c([nH]c23)[C@@H]2C[C@H]3[C@@H](C(=O)N2CC4)[C@H](C)ON3C)c1 | - | . | . | . | .
CCCCCCc1cc2cc(S(=O)(=O)c3ccc(Cl)cc3)c(=O)oc2cc1O | - | - | - | - | .
NC(=O)Cc1nc(-c2ccc([N+](=O)[O-])cc2)cs1 | 5.0 | - | - | - | -
COc1ccc(/C=N/N=C2/NC(=O)C(CC(=O)O)S2)cc1OCc1ccc(Cl)cc1 (stereo not given) | 7.3 | - | - | - | 5.9
O=C(Cc1c[nH]c2ccccc12)Nc1ccc(Nc2cccnc2)c(-c2cc(F)cc(F)c2)c1 | - | . | . | . | .
COc1ccc(C2C(C#N)=C(N)Oc3c2sc2nc(C)cc(C)c32)cc1 (stereo not given) | 9.2 | - | - | - | -
CC(C)C[C@H](NC(=O)c1ccc(Cl)cc1Cl)C(=O)N1CCC[C@H]1C(=O)NCc1ccccc1 | - | . | . | . | .
SMILES | MsrA inhibitor | procasp3 activ | MsrA act | proCasp7 act | MsrA conf
C#CCN(Cc1ccco1)C(=O)c1nnc2c3cc(OC)ccc3n(S(=O)(=O)c3ccc(OC)cc3)c2n1 | - | . | . | . | .
COc1cc(C=NNC(=O)c2ccccc2NS(=O)(=O)c2cccs2)cc(OC)c1O | - | - | - | - | .
CC(=O)Nc1cc(OC(C)=O)c2nonc2c1OC(C)=O | 28.5 | - | - | - | -
CC(C)CNC(=O)c1coc(=O)c(Br)c1 | 5.7 | - | - | - | 6.1
COc1cccc(CNC(=O)[C@H]2CCCN2C(=O)[C@H]2CCCN2C(=O)c2ccc(C)c(C)c2)c1 | - | . | . | . | .
Nc1[nH]c(C(=O)c2ccccc2)c(-c2ccc(F)cc2)c1C(=O)c1c[nH]c2ccccc12 | - | . | . | . | .
CCC1=[N+](C)CCn2c(C)ccc21 | 6.5 | - | - | - | -
CCCCNc1ccc2c(c1)OC[C@H](Cc1ccccc1)NS2(=O)=O | - | . | . | . | .
COc1cc2oc(-c3ccc(O)cc3)cc(=O)c2c(OC)c1O | 7.1 | . | - | . | -
O=C(NNC1=NC2(CCCC2)Cc2ccccc21)c1ccncc1 | 4.7 | - | - | - | -
CCOc1ccc(C(O)c2nccn2Cc2ccccc2)cc1 (stereo not given) | 8.8 | - | - | - | -
COc1ccc(C(=O)c2[nH]c(N)c(C(=O)c3c[nH]c4ccccc34)c2-c2ccc(OC)cc2)cc1 | - | . | . | . | .
COC(=O)c1cc2c(c3c4cc(C)ccc4n(S(=O)(=O)c4ccc(C)cc4)c13)C(=O)N(Cc1ccc(C(F)(F)F)cc1)C2 | - | . | . | . | .
OC[C@@H]1[C@@H](c2ccc(Cl)cc2)C(c2cccc(Cl)c2)=NN1c1ccccc1 | - | - | - | - | .
CNc1ccc(/C=C(\CCC(=O)O)c2nc3ccccc3s2)cc1[N+](=O)[O-] | 4.8 | - | - | - | 5.4
Cc1ccc(/C=N/N=C2/NC(=O)C(CC(=O)Nc3ccc(Cl)cc3)S2)o1 (stereo not given) | - | - | - | - | .
Nc1nc2c(ncn2[C@@H]2O[C@H](C(=O)NCC3CCCCC3)[C@@H](O)[C@H]2O)c(=O)[nH]1 | - | . | . | . | .
O=C(NN=Cc1ccccc1OC(F)F)c1ccc(NS(=O)(=O)c2cccs2)cc1 | - | - | - | - | .
CCOC(=O)C1=CCN(S(=O)(=O)c2ccc(Br)cc2)C1c1cccc(Br)c1 (stereo not given) | - | . | . | . | .
C=CCn1c(NC(=O)c2ccco2)nc2ccccc21 | 4.8 | - | - | - | -
COC(=O)[C@]12C[C@H](CC(=O)NCc3ccccc3)C(=O)N(Cc3ccccc3)C1=C[C@H](C(C)(C)C)O[C@@H]2C | - | . | . | . | .
CNc1ncc(C(=O)c2ccc(F)cc2)s1 | 4.7 | - | - | - | -
O=C1[C@H](c2ccccc2)[C@@H](c2ccncc2)N1c1ccncc1 | - | . | . | . | .
CC(=O)c1ccc(N2CCN(C(=O)c3ccc4c(c3)OCO4)CC2)cc1 | 4.8 | - | - | - | -
CC1(C)CC(=O)c2sc(NS(C)(=O)=O)nc2C1 | 6.6 | - | - | - | -
SMILES | MsrA inhibitor | procasp3 activ | MsrA act | proCasp7 act | MsrA conf
O=C(N/N=C/c1cccn1-c1ccc(O)cc1)c1cccc2ccccc12 | 5.2 | - | - | - | -
O=C(N/N=C/c1ccc(O)c([N+](=O)[O-])c1)C(O)(c1ccccc1)c1ccccc1 | 6.4 | - | - | - | 4.9
Cc1cc(NS(=O)(=O)c2ccc(NC(=O)c3cnc4scc(C)n4c3=O)cc2)nc(C)n1 | 6.8 | - | - | - | -
O=C1CN(C(=O)c2ccccc2)C(c2ccccc2)c2cc(F)ccc2N1 (stereo not given) | - | - | - | - | .
Cc1ccc(C(=O)N2CCC[C@@H]2C(=O)N2CCC[C@H]2C(=O)NCc2ccccc2)cc1 | - | . | . | . | .
CCN(C(=O)c1cnc(OC)cc1C(F)(F)F)c1ccc(Cl)cc1Cl | - | - | - | - | .
Cc1ccc(N2C(=O)C3C(C(=O)c4ccccc4)=NN(c4ccccc4)C3C2=O)cc1 (stereo not given) | - | - | - | - | .
O=C(Cc1c[nH]c2ccccc12)Nc1ccc(Nc2cccnc2)c(-c2ccc(OC(F)(F)F)cc2)c1 | - | . | . | . | .
CC1OC(Oc2ccc3ccc(=O)oc3c2-c2c(O)ccc3cc(Oc4ccc5ccc(=O)oc5c4)c(=O)oc23)C(O)C(O)C1O (stereo not given) | 4.8 | - | - | - | -
CCOc1cc(/C=C2/NC(=S)NC2=O)ccc1OCc1ccc([N+](=O)[O-])cc1 | - | - | - | - | .
